bovine MsrA act: activators of bovine methionine sulfoxide reductase A | purified bovine MsrA, absorbance read-out | activation, % at 10.6 µM | 360,000 compounds, 0.3% hits | AID 602163; in the data active means activation above about 7.5%;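 further: 0% = vehicle and 100% = reference activator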
UCH37 DUB inh: blocks the human deubiquitinase UCH37. Q9Y5K5. AID 588478. inhibition, % (no concentration beside the values). 330,000 compounds, 0.33% hits. purified proteasome/UCH37, Ub-AMC cleavage fluorescence;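 active means mean inhibition over replicate wells above about 20%, limit read from the data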;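 further: 0% = compound-free wells with enzyme and 100% = wells lacking proteasome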
Target sequence (Q9Y5K5 whole entry, looked up): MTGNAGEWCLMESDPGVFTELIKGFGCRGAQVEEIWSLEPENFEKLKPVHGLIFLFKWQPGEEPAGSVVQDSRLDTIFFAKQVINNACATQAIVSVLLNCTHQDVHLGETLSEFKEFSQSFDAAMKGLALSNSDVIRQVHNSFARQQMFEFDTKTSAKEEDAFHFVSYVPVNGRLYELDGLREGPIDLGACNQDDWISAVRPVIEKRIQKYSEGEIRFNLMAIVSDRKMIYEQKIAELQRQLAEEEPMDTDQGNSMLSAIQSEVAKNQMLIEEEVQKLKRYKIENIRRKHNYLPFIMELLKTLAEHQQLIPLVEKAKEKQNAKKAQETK
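Assay system: Proteasome-bound UCH37. Buffer or medium: pH 7.4 Tris-HCl (50 mM) with ovalbumin, ATP-MgCl2, DTT. Incubation: 30 min preincubation with enzyme, 25 min cleavage at room temperature. Measured by: fluorescence, ex 355 nm, em 460 nm. Read-out basis: percent inhibition. Control set: wells without proteasome as full block, compound-free enzyme plus substrate as uninhibited.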
Vif inh: HIV Vif inhibition. HEK293T cells, Vif self-association by quenched fluorescence, imaging, 24 h. inhibition, % at 7.49 µM. 340,000 compounds, 0.35% hits; in the data active means inhibition above about 50%, passing the limit was not always enough
aDG glyco act: increases alpha dystroglycan glycosylation | Pro5-aDG cells, alpha-DG glycosylation AlphaScreen (IIH6); 0% Pro5, 100% B10-LARGE cell signal | 360,000 compounds, 0.22% hits | activation, % at 10 µM | AID 624168;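 active means activation of at least 8% versus controls, or a plate z-score of at least 8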;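 further: Pro5 are CHO cells carrying HIG-tagged alpha-DG that lacks glycosylation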
MsrA inhibitor: inhibitors of bovine MsrA; purified bovine MsrA, absorbance read-out; inhibition, % at 15.5 µM; 360,000 compounds, 0.75% hits; in the data active means inhibition above about 4.5%;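 further: 0% = vehicle wells with enzyme and 100% = reference inhibitor wells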
N-glyco inh: blocks N-linked glycosylation in D54 reporter cells; D54 ERlucT glycosylation luciferase reporter, 24 h; percent of 100 nM tunicamycin response; reporter increase, % at 12.5 µM; 360,000 compounds, 0.23% hits; AID 588692;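 active means mean luciferase reporter signal, scaled so untreated is 0 and the glycosylation-blocking control 100, at or above a set limit in every replicate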;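 further: luciferase carries N-glycosylation sites so blocking glycosylation raises the light; 0% = median of neutral control wells and 100% = median of 100 nM tunicamycin wells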
MsrA activ conf: bovine methionine sulfoxide reductase A activation confirmed | shares compounds with bovine MsrA act | purified bovine MsrA, absorbance read-out | activation, % at 10.6 µM | 1,000 compounds, 12% hits | AID 602270; in the data active means activation above about 4%;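 further: enzyme coupled to thioredoxin and thioredoxin reductase with NADPH; 0% = vehicle wells and 100% = reference activator wells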
* hit, by the source's call. In the library only some 1.9% were active in any assay of this set; here they are far more common.

How did Cc1ccsc1C=NNc1ccc(Cl)nn1 do in these assays?
UCH37 DUB inh: 8

What do the screens show for `COc1ccc(N2CC(C(=O)Nc3ccc([N+](=O)[O-])cc3Br)CC2=O)cc1` (stereo unspecified)?
bovine MsrA act: -5; UCH37 DUB inh: 3; Vif inh: 2; aDG glyco act: 0; MsrA inhibitor: 0; N-glyco inh: 2

What do the screens show for `COc1ccc(N(CC(=O)NCc2ccc(C)cc2)S(=O)(=O)c2c(C)nn(C)c2C)cc1`?
bovine MsrA act: 9.7*; UCH37 DUB inh: 2; Vif inh: 3; aDG glyco act: 0; MsrA inhibitor: -1; N-glyco inh: 1; MsrA activ conf: -2

What do the screens show for `CCOC(=O)C1CCN(C(=O)c2ccc(C)o2)CC1`?
bovine MsrA act: -4; Vif inh: -1; aDG glyco act: 0; MsrA inhibitor: 0; N-glyco inh: -1

Results for Cc1[nH]c2ccccc2c1CC(=O)O ?
bovine MsrA act: 13*; UCH37 DUB inh: -1; Vif inh: -5; aDG glyco act: 0; MsrA inhibitor: 1; N-glyco inh: 4; MsrA activ conf: -2

How did O=c1oc2ccc(C#CC3(O)CCCCC3)cc2cc1-n1cc(C2(O)CCCCC2)nn1 do in these assays?
bovine MsrA act: 8.6*; UCH37 DUB inh: -8; aDG glyco act: 0; MsrA inhibitor: -1; N-glyco inh: -1; MsrA activ conf: -1

How did N#Cc1cccc(-c2nnc(SCc3ccccc3C#N)o2)c1 do in these assays?
bovine MsrA act: 14*; UCH37 DUB inh: 6; Vif inh: 5; aDG glyco act: 0; MsrA inhibitor: 0; N-glyco inh: -2; MsrA activ conf: 2

Results for CCOC(=O)CCCn1nc(C)n2c(cc3sccc32)c1=O ?
bovine MsrA act: 0; UCH37 DUB inh: 5; aDG glyco act: 0; MsrA inhibitor: 0; N-glyco inh: -1

How did CC(=O)N1CCc2cc(N=NC3=C(O)CCCC3=O)ccc21 do in these assays?
bovine MsrA act: 8.7*; UCH37 DUB inh: 18; Vif inh: 0; aDG glyco act: 0; MsrA inhibitor: 2; N-glyco inh: -5; MsrA activ conf: -1

What do the screens show for `Cc1ccc(C(=O)CC(C(=O)O)n2cnc([N+](=O)[O-])n2)cc1` (stereo unspecified)?
bovine MsrA act: 9.4*; UCH37 DUB inh: 1; Vif inh: 23; aDG glyco act: 0; MsrA inhibitor: -1; N-glyco inh: -2; MsrA activ conf: -2

What do the screens show for `COc1cc2c(cc1OC)C(c1cc3cc(C)ccc3[nH]c1=O)N(C(=O)c1ccco1)CC2` (stereo unspecified)?
bovine MsrA act: -4; UCH37 DUB inh: 5; Vif inh: 10; aDG glyco act: 0; MsrA inhibitor: 0; N-glyco inh: 2

How did CC1=C(C)C(=NOS(=O)(=O)c2ccc(C)cc2)C=CC1=O do in these assays?
UCH37 DUB inh: 5

Results for O=C1c2cccc3cc([N+](=O)[O-])cc(c23)C(=O)N1N=Cc1ccc(O)cc1O ?
UCH37 DUB inh: 5

What do the screens show for `CN(Cc1ccccc1F)c1ncnc2sccc12`?
bovine MsrA act: 14*; UCH37 DUB inh: -1; Vif inh: -28; aDG glyco act: 0; MsrA inhibitor: 0; N-glyco inh: -5; MsrA activ conf: 0

How did OCCNc1nc(SCc2ccccc2)nc2sc3c(c12)CCC3 do in these assays?
bovine MsrA act: 14*; UCH37 DUB inh: 0; Vif inh: -26; aDG glyco act: 0; MsrA inhibitor: 0; N-glyco inh: -5; MsrA activ conf: -2

Results for O=C(CN1CCCCC1)Nc1cccc(Br)c1 ?
bovine MsrA act: 7.8*; UCH37 DUB inh: -7; Vif inh: -15; aDG glyco act: 0; MsrA inhibitor: 0; N-glyco inh: -1; MsrA activ conf: -1

How did COc1cc(C=NNC(N)=O)ccc1OCC(=O)Nc1cc(C)c(C)cc1Br do in these assays?
UCH37 DUB inh: 3

Results for CCOC(=O)c1cc2c(=O)n3ccccc3nc2n(CCOC)c1=NC(=O)C(C)(C)C ?
bovine MsrA act: 8.2*; UCH37 DUB inh: -103; Vif inh: 3; aDG glyco act: 0; MsrA inhibitor: 0; N-glyco inh: 2; MsrA activ conf: 0

What do the screens show for `Cc1nc2c(nc1C)C(=O)c1ccccc1C2=O`?
bovine MsrA act: 13*; Vif inh: -11; aDG glyco act: 14*; MsrA inhibitor: 1; N-glyco inh: -16; MsrA activ conf: 8.4*

What do the screens show for `CC(=O)Nc1ccc(C(=O)OCC(=O)c2cccc([N+](=O)[O-])c2)cc1`?
bovine MsrA act: 8.4*; Vif inh: -3; aDG glyco act: 1; MsrA inhibitor: -1; N-glyco inh: 2; MsrA activ conf: -1

How did O=C(NN=Cc1ccc(Br)s1)c1ccccn1 do in these assays?
UCH37 DUB inh: 7

How did C#CCOCCOCCOCCNc1nc(N2CCN(C(=O)[C@H]([C@@H](C)CC)n3cc(CCCN=C(N)N)nn3)CC2)nc(N2CCN(C(=O)[C@H]([C@@H](C)CC)n3cc(CCC(=O)O)nn3)CC2)n1 do in these assays?
bovine MsrA act: 7.9*; Vif inh: -4; aDG glyco act: 0; MsrA inhibitor: 0; N-glyco inh: 3; MsrA activ conf: -1

Results for CC(=O)OCCn1c2nc(=O)[nH]c(=O)c-2nc2cc(C)c(C)cc21 ?
bovine MsrA act: 13*; UCH37 DUB inh: 14; aDG glyco act: 0; MsrA inhibitor: 1; N-glyco inh: 6; MsrA activ conf: 16*

Results for COc1ccc(C(=O)NC(=O)COC(=O)C2CC2C)cc1 (stereo unspecified) ?
bovine MsrA act: 8.0*; UCH37 DUB inh: -2; Vif inh: 21; aDG glyco act: 0; MsrA inhibitor: 0; N-glyco inh: 2; MsrA activ conf: -3

How did O=C(/C=C/c1ccccc1)C1=C(O)C(=O)N(CCO)C1c1cccc([N+](=O)[O-])c1 (stereo unspecified) do in these assays?
bovine MsrA act: 9.9*; Vif inh: 6; aDG glyco act: 0; MsrA inhibitor: 2; N-glyco inh: 2; MsrA activ conf: -1

What do the screens show for `O=C(NN=Cc1ccc2c(c1)OCO2)c1cccs1`?
UCH37 DUB inh: 9

What do the screens show for `CN1CCN(NC(=S)NC2CCCC2)CC1`?
bovine MsrA act: 7.9*; UCH37 DUB inh: 0; Vif inh: 23; aDG glyco act: 0; MsrA inhibitor: 0; N-glyco inh: 0; MsrA activ conf: 3

What do the screens show for `CCOC(=O)c1nn(-c2ccc(C)cc2)c(=O)c2c(N)scc12`?
bovine MsrA act: 8.6*; UCH37 DUB inh: 3; Vif inh: -2; aDG glyco act: 0; MsrA inhibitor: 1; N-glyco inh: 0; MsrA activ conf: -2

Results for O=C(CSc1nc2sc3c(c2c(=O)n1-c1ccccc1)CCCC3)NN=Cc1ccccc1C(=O)O ?
UCH37 DUB inh: -67

How did COc1ccc(C(=O)N/C(=C\c2ccc3c(c2)OCO3)C(=O)Nc2ccc(C(=O)O)cc2)cc1 do in these assays?
bovine MsrA act: -13; UCH37 DUB inh: 9; Vif inh: 5; aDG glyco act: 0; MsrA inhibitor: 4; N-glyco inh: 1

High-throughput results from PubChem BioAssay.
